In experiment [1] the test system is A549. Briefly: Antitumor activity against A549 human lung carcinoma cell line. The experiment is classed as functional, cell-based. In outline:
(§1)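 Crystal violet staining of cultured tumour cells. The stain was solubilized in 0.1 M AcOH-EtOH (1:1 v/v) and optical density read at 590 nm. IC50 came from linear regression of the absorbance data. Compounds were in DMSO vehicle; mitomycin C was in DMSO/saline. Indoloquinone values are the mean of two experiments per cell line.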

For the next experiment, the system named is B16. The experiment in a line: Antitumor activity against B16-BN murine melanoma cell line. The experiment is classed as functional, cell-based. Particulars: Mus musculus. The method in brief: as §1
In another experiment the test system is B16-F10. The experiment in a line: Antitumor activity against B16-F10 murine melanoma cell line. Format: functional, cell-based. To be noted: Mus musculus. The method in brief:
as §1

Experiment [2] deals with HCT-116. The experiment in a line: Antitumor activity against HCT116 human colon carcinoma cell line. The experiment is classed as functional, cell-based. In outline:
as §1

The species named for the next experiment is Homo sapiens. The experiment in a line: Antitumor activity against moser human colon carcinoma cell line. Format: functional. The method in brief:
as §1

Experiment [3] relates to P388. The experiment in a line: Minimum effective dose of compound against P388 murine leukemia in mice. Format: functional. Particulars: Mus musculus, read-out: MED. The method in brief:
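P388 ascites leukemia (10^6 cells) in CDF1 female mice, dosed once on day 1, six mice per dose, saline controls (10). Minimal effective dose defined as dose giving % T/C = 125, from median survival times.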

In experiment [4] the test system is P388. Briefly: Maximum effect on P388 murine leukemia in mice at a dose of 32.0 mg/kg. Format: functional, Mus musculus. The method in brief:
(§2)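 P388 leukemia, 10^6 ascites cells implanted in CDF1 female mice; single dose on day 1, six mice per dose, 10 saline controls, concurrent mitomycin C control group per experiment. Max effect = % T/C (median survival time treated/control × 100) at optimal dose.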

The nature of experiment [5]: Antitumor activity against SW1271 human lung carcinoma cell line. The experiment is classed as functional, cell-based. The method in brief: as §1
In experiment [6] the test system is A549. The experiment in a line: Antitumor activity against A549 human lung carcinoma cell line in experiment 1. The experiment is classed as functional, cell-based. In outline:
(§3)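 Cell growth in A549 and HCT-116 cultures was read by tetrazolium staining, with an IC50 reported for each of two separate experiments.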

Experiment [7] concerns A549. Briefly: Antitumor activity against A549 human lung carcinoma cell line in experiment 2. Format: functional, cell-based. In outline: as §3
Experiment [8] relates to HCT-116. The experiment in a line: Antitumor activity against HCT116 human colon carcinoma cell line experiment 1. The experiment is classed as functional, cell-based. In outline:
as §3

Experiment [9] relates to HCT-116. Briefly: Antitumor activity against HCT116 human colon carcinoma cell line experiment 2. The experiment is classed as functional, cell-based. The method in brief: as §3
Experiment [10] concerns P388. Briefly: Maximum effect against P388 murine leukemia in mice at a dose of 25.6 mg/kg. The experiment is classed as functional, Mus musculus.
Experiment [11] has as its system P388. The experiment in a line: Maximum effect on P388 murine leukemia in mice at a dose of 12.8 mg/kg. The experiment is classed as functional, Mus musculus. The method in brief:
as §2

Experiment [12] deals with P388. The experiment in a line: Maximum effect on P388 murine leukemia in mice at a dose of 51.2 mg/kg. The experiment is classed as functional, Mus musculus.
A short description of experiment [13]: Antitumor activity against SW900 human lung carcinoma cell line. The experiment is classed as functional, cell-based. The method in brief: as §1
Experiment [14] relates to P388. The experiment in a line: Maximum effect on P388 murine leukemia in mice at a dose of 6.4 mg/kg. The experiment is classed as functional, Mus musculus.
Experiment [15] has as its system P388. Briefly: Maximum effect on P388 murine leukemia in mice at a dose of 25.6 mg/kg.

These results are taken from ChEMBL document CHEMBL1124560, “New 2-substituted indoloquinone mitomycin analogues” (J Med Chem, 1989).

Structures are written as SMILES. In brackets after ≈: the same amount, converted by molar mass.

On to `CNC(=O)OCc1c2c(n(C)c1COC(=O)NC)C(=O)C(C)=C(N1CC1)C2=O`, for which the IC50 (in general, the concentration needed to halve the response being measured) in the experiment with A549 [1] turned out to be 0.03 µg/mL (≈ 0.0768 µM); in the experiment on B16, 1.6 µg/mL (≈ 4.1 µM); in the experiment with B16-F10 it was 0.66 µg/mL (≈ 1.69 µM); in the experiment on HCT-116 [2], 0.17 µg/mL (≈ 0.435 µM); in the experiment listed under Homo sapiens it was 0.13 µg/mL (≈ 0.333 µM); in experiment [5] it was 2.7 µg/mL (≈ 6.92 µM). Also, in the experiment on P388 [3], the minimal effective dose came to 14.5 mg/kg. Further, in the experiment with P388 [4], the T/C – broadly, the result in the treated group divided by that in the control group, in per cent – was 145%.
As to `CNC(=O)OCc1c2c(n(C)c1C(C)OC(C)=O)C(=O)C(C)=C(OC)C2=O` (stereo unspecified), the IC50 with A549 [6] amounted to 0.075 µg/mL (≈ 0.198 µM); with A549 [7], 0.065 µg/mL (≈ 0.172 µM); in the experiment with HCT-116 [8], 0.06 µg/mL (≈ 0.159 µM); with HCT-116 [9], 0.06 µg/mL (≈ 0.159 µM).
Consider `CNC(=O)OCc1c2c(n(C)c1COC(=O)NC)C(O)=C(C)C(=N)C2=O`, for which the IC50 in the experiment with A549 [1] stood at 1.6 µg/mL (≈ 4.39 µM); with B16, 9.5 µg/mL (≈ 26.1 µM); in the experiment on B16-F10, 13.3 µg/mL (≈ 36.5 µM); in the experiment with HCT-116 [2], 3.7 µg/mL (≈ 10.2 µM); in the experiment filed under Homo sapiens it was 3.1 µg/mL (≈ 8.51 µM); in experiment [5], 7.9 µg/mL (≈ 21.7 µM). Also, the T/C in the experiment on P388 [10] amounted to 120%.
In the case of `CNC(=O)OCc1c2c(n(C)c1COC(C)=O)C(=O)C(C)=C(N1CC1)C2=O`, the 50% inhibitory concentration (IC50) is below 0.02 µg/mL in the experiment on A549 [1]; 0.27 µg/mL (≈ 0.719 µM) with B16; 0.39 µg/mL (≈ 1.04 µM) with B16-F10; 0.065 µg/mL (≈ 0.173 µM) with HCT-116 [2]; 0.035 µg/mL (≈ 0.0932 µM) in the experiment listed under Homo sapiens; 0.73 µg/mL (≈ 1.94 µM) in experiment [5]. The T/C in the experiment with P388 [11] was determined as 114%.
On to `CNC(=O)OCc1c2c(n(C)c1COC(C)=O)C(=O)C(C)=C(OC)C2=O`, for which the IC50 in the experiment on B16-F10 stood at 0.2 µg/mL (≈ 0.549 µM); with HCT-116 [2] it was 0.065 µg/mL (≈ 0.178 µM); in the experiment filed under Homo sapiens, 0.09 µg/mL (≈ 0.247 µM); in [13] it was 0.04 µg/mL (≈ 0.11 µM); in experiment [5] it was 0.47 µg/mL (≈ 1.29 µM). The T/C in the experiment on P388 [12] is reported as 105%.
`CNC(=O)OCc1c2c(n(C)c1COC(=O)NC)C(=O)C(C)=C(OC)C2=O`: the IC50 in the experiment on B16-F10 is below 0.03 µg/mL; in the experiment on HCT-116 [2] it was below 0.03 µg/mL; in the experiment listed under Homo sapiens it was below 0.03 µg/mL; in experiment [13], below 0.03 µg/mL; in experiment [5] it was 0.14 µg/mL (≈ 0.369 µM). In addition, the T/C with P388 [14] was 100%.
As to `CNC(=O)OCc1c2c(n(C)c1COC(C)=O)C(O)=C(C)C(=N)C2=O`, the IC50 was above 3.1 µg/mL in the experiment on A549 [1]; 14 µg/mL (≈ 40.1 µM) in the experiment on B16; above 31 µg/mL in the experiment on B16-F10; above 31 µg/mL in the experiment on HCT-116 [2]; 12.8 µg/mL (≈ 36.6 µM) in the experiment listed under Homo sapiens; above 31 µg/mL in [5]. For the same compound, the T/C in the experiment on P388 [15] is recorded as 105%.
`CO[C@@]12[C@H](COC(N)=O)C3=C(C(=O)C(C)=C(N)C3=O)N1C[C@@H]1N[C@@H]12` [MITOMYCIN]: the IC50 stood at 0.47 µg/mL (≈ 1.41 µM) in the experiment on A549 [1]; 0.015 µg/mL (≈ 0.0449 µM) with A549 [6]; 0.08 µg/mL (≈ 0.239 µM) with A549 [7]; 3.6 µg/mL (≈ 10.8 µM) in the experiment on B16; 1.5 µg/mL (≈ 4.49 µM) in the experiment on B16-F10; 0.015 µg/mL (≈ 0.0449 µM) in the experiment with HCT-116 [8]. The IC50 with HCT-116 [9] came to 0.01 µg/mL (≈ 0.0299 µM); in the experiment with HCT-116 [2], 1.1 µg/mL (≈ 3.29 µM); in the experiment filed under Homo sapiens, 2.8 µg/mL (≈ 8.37 µM); in [13], 0.24 µg/mL (≈ 0.718 µM); in [5], 8.1 µg/mL (≈ 24.2 µM).
